Source: ChEMBL document CHEMBL2150948, “Quinolinyl Pyrimidines: Potent Inhibitors of NDH-2 as a Novel Class of Anti-TB Agents” (ACS Med Chem Lett, 2012)
In brackets after ≈: the same amount, converted by molar mass.

Key:
[1] = Partition coefficient, log D of the compound; format: physicochemical; settings: octanol/water
[2] = Toxicity in RBC assessed as hemolysis; format: cell-based; settings: erythrocyte
Saccharomyces cerevisiae = assay: Antimicrobial activity against Saccharomyces cerevisiae; format: organism-based
[3] = Inhibition of Mycobacterium tuberculosis NDH-2 by UV spectrophotometry
Summary of the method: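 Purified Mtb NDH-2 at 1 nM in 50 mM Hepes-NaOH pH 7.5 with 100 mM NaCl, 0.008% Brij-35 and 300 μM NADH; reaction started with 50 μM menadione, run 1 h at 37 °C. NADH oxidation followed as fall in absorbance at 340 nm. Screening at 20 μM, then concentration-response for IC50.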

[4] = Intrinsic clearance in mouse microsomes assessed per mg protein at 100 uM by HPLC analysis; format: ADME, Microsome
[5] = test system: Mycobacterium tuberculosis; assay: Antimycobacterial activity against Mycobacterium tuberculosis assessed as growth inhibition after 5 days by MABA/resazurin assay; format: functional; settings: 120 h
[6] = Fraction unbound in plasma at 20 uM after 18 hrs by equilibrium dialysis method; format: ADME, cell-free
[7] = Solubility of the compound in 0.1 M phosphate buffer after 24 hrs by UV/MS analysis; format: physicochemical
Summary of the method: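 Solubility measured in presence of 2% (v/v) DMSO.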

SMILES	logD [1]	MHC [2] [µg/mL]	MIC (Saccharomyces cerevisiae) [µg/mL]	IC50 [3] [nM]	microsomal CLint at 100 µM [4] [µL/min/mg]	MIC [5] [µM]	fraction unbound at 18 h, 20 µM [6]	solubility at 24 h [7] [µM]
Nc1nc(Nc2ccc3nc(-c4ccc(F)cc4)cc(N)c3c2)cc(-c2ccc(Cl)cc2)n1	3	> 32	> 32	43	13.4	1.91 (≈ 0.873 µg/mL)	0.008	6 (≈ 2.74 µg/mL)
Cc1cccc(-c2cc(Nc3ccc4nc(-c5ccc(F)cc5)cc(N)c4c3)nc(N)n2)c1	3.18	> 32	> 32	96		< 0.81	0.0144	70 (≈ 30.6 µg/mL)
Nc1nc(Nc2ccc3nc(-c4ccc(F)cc4)cc(N)c3c2)cc(-c2ccc(C(F)(F)F)cc2)n1	2.16	> 32	> 32	81	< 4	2.88 (≈ 1.41 µg/mL)		2450 (≈ 1200 µg/mL)
Nc1nc(Nc2ccc3nc(-c4ccc(F)cc4)cc(N)c3c2)cc(-c2ccc(F)cc2)n1	3.06	> 32	> 32	53		1.14 (≈ 0.502 µg/mL)	0.0249	12 (≈ 5.29 µg/mL)
Nc1nc(Nc2ccc3nc(-c4ccc(F)cc4)cc(N)c3c2)cc(-c2cccc(Cl)c2)n1	3.06	> 32	> 32	50		2.19 (≈ 1 µg/mL)		15 (≈ 6.85 µg/mL)
Nc1nc(Nc2ccc3nc(-c4ccc(F)cc4)cc(N)c3c2)cc(-c2ccccc2)n1				73		1.67 (≈ 0.706 µg/mL)		
Nc1nc(Nc2ccc3nc(-c4ccc(F)cc4)cc(N)c3c2)cc(-c2ccccc2F)n1				187		3.21 (≈ 1.41 µg/mL)		
COc1ccccc1-c1cc(Nc2ccc3nc(-c4ccc(F)cc4)cc(N)c3c2)nc(N)n1				< 620		4.42 (≈ 2 µg/mL)		
COc1cccc(-c2cc(N)c3cc(Nc4cc(-c5ccc(Cl)cc5)nc(N)n4)ccc3n2)c1				< 260		2.13 (≈ 0.999 µg/mL)		
Nc1nc(Nc2ccc3nc(-c4ccc(F)cc4)cc(N)c3c2)cc(-c2ccccn2)n1				133		9.45 (≈ 4 µg/mL)		
CC(C)c1cc(Nc2ccc3nc(-c4ccc(F)cc4)cc(N)c3c2)nc(N)n1				1470		7.28 (≈ 2.83 µg/mL)		
CCc1cc(Nc2ccc3nc(-c4ccc(F)cc4)cc(N)c3c2)nc(N)n1				2400		15.1 (≈ 5.66 µg/mL)		
Cc1cc(Nc2ccc3nc(-c4ccc(F)cc4)cc(N)c3c2)nc(N)n1				601		22.2 (≈ 8 µg/mL)		
Cc1cccc(-c2cc(Nc3ccc4nccc(N)c4c3)nc(N)n2)c1				10800		48.9 (≈ 16.7 µg/mL)		
Cn1ccc(-c2cc(Nc3ccc4nc(-c5ccc(F)cc5)cc(N)c4c3)nc(N)n2)n1				1380		53.1 (≈ 22.6 µg/mL)		
Nc1nc(Nc2cnc3ccccc3c2)cc(-c2cccc(Cl)c2)n1				5770		> 73		
Nc1nc(Nc2cnc3ccccc3c2)cc(-c2ccc(C(F)(F)F)cc2)n1				2050		66.6 (≈ 25.4 µg/mL)		
Cc1cc(Nc2ccc3nc(C)ccc3c2)nc(C)n1				> 100000		> 121		
